From ChEMBL document CHEMBL1155469, “Peptide nucleic acids conjugated to short basic peptides show improved pharmacokinetics and antisense activity in adipose tissue” (J Med Chem, 2010)
The source made the active and inactive calls. The calls are words filed in the database; no cut-off is given here.

What was measured:
Mus musculus [1] = experiment: Acute toxicity in Balb/C mouse assessed as change in plasma chemistry at 1.5 to 6.0 umol/kg, ip administered thrice a week for 2 weeks measured 48 hrs after last dose; assay type: organism-based; settings: in vivo
Summary of the method: (§1)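 Male Balb/c mice aged 6–8 weeks, n=4 per group, dosed i.p. with compound suspended in PBS and filter sterilized, 10 ul/g body weight. Body weight tracked throughout the live phase. Under isoflurane anaesthesia, terminal cardiac-puncture bleed; serum taken for transaminases and other chemistries. Sacrifice by cervical dislocation 48 h after last dose, with liver and spleen weighed at necropsy. Kidneys examined by histopathology.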

Mus musculus [2] = experiment: Inhibition of IR expression in Balb/C mouse adipose tissue assessed as reduction in IR-B transcript at 6.0 umol/kg, ip administered thrice a week for 2 weeks measured 48 hrs after last dose […]; assay type: functional; design: scale not given: the % may be the effect or the level left
Summary of the method: (§2)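 Male Balb/c mice, n=4 per group, dosed i.p. in PBS and sacrificed 48 h after last dose. Liver, kidney and adipose tissue homogenised at once in 4 M guanidine isothiocyanate, 25 mM EDTA, 50 mM Tris-HCl pH 6. RNA purified on columns and run by fluorescence-based quantitative RT-PCR. Target transcript levels normalised to cyclophilin A and expressed relative to saline-treated controls.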

Mus musculus [3] = experiment: Acute toxicity in Balb/C mouse assessed as change in spleen weight at 1.5 to 6.0 umol/kg, ip administered thrice a week for 2 weeks measured 48 hrs after last dose; assay type: organism-based; settings: in vivo; summary of the method: as §1
Mus musculus [4] = experiment: Inhibition of IR expression in Balb/C mouse kidney assessed as reduction in IR-B transcript at 6.0 umol/kg, ip administered thrice a week for 2 weeks measured 48 hrs after last dose […]; assay type: functional, organism-based; summary of the method: as §2
Mus musculus [5] = experiment: Inhibition of IR expression in Balb/C mouse adipose tissue assessed as upregulation of IR-A transcript at 6.0 umol/kg, ip administered thrice a week for 2 weeks measured 48 hrs after last dose by […]; assay type: functional; design: scale not given: the % may be the effect or the level left; summary of the method: as §2
Mus musculus [6] = experiment: Acute toxicity in Balb/C mouse assessed as reduction in body weight at 1.5 to 6.0 umol/kg, ip administered thrice a week for 2 weeks measured 48 hrs after last dose; assay type: organism-based; settings: in vivo; summary of the method: as §1
Mus musculus [7] = experiment: Acute toxicity in Balb/C mouse assessed as change in liver weight at 1.5 to 6.0 umol/kg, ip administered thrice a week for 2 weeks measured 48 hrs after last dose; assay type: organism-based; settings: in vivo; summary of the method: as §1
Mus musculus [8] = experiment: Inhibition of IR expression in Balb/C mouse kidney assessed as upregulation of IR-A transcript at 6.0 umol/kg, ip administered thrice a week for 2 weeks measured 48 hrs after last dose […]; assay type: functional, organism-based; summary of the method: as §2
Mus musculus [9] = experiment: Inhibition of IR expression in Balb/C mouse liver assessed as upregulation of IR-A transcript at 6.0 umol/kg, ip administered thrice a week for 2 weeks measured 48 hrs after last dose by quantitative RT-PCR analysis
Mus musculus [10] = experiment: Inhibition of IR expression in Balb/C mouse kidney assessed as upregulation of IR-A transcript at 1.5 umol/kg, ip administered thrice a week for 2 weeks measured 48 hrs after last dose […]; assay type: functional, organism-based; summary of the method: as §2
Mus musculus [11] = experiment: Inhibition of IR expression in Balb/C mouse kidney assessed as reduction in IR-B transcript at 1.5 umol/kg, ip administered thrice a week for 2 weeks measured 48 hrs after last dose […]; assay type: functional, organism-based; summary of the method: as §2
Mus musculus [12] = experiment: Acute toxicity in Balb/C mouse assessed as reduction in body weight at 10.5 umol/kg, ip administered thrice a week for 2 weeks measured 48 hrs after last dose; assay type: organism-based; settings: in vivo; summary of the method: as §1
Mus musculus [13] = experiment: Inhibition of IR expression in Balb/C mouse liver assessed as upregulation of IR-A transcript at 1.5 umol/kg, ip administered thrice a week for 2 weeks measured 48 hrs after last dose by quantitative RT-PCR analysis

SMILES: Cc1cn(CC(=O)N(CCNC(=O)CN(CCNC(=O)CN(CCNC(=O)CN(CCNC(=O)CN(CCNC(=O)CN(CCNC(=O)CN(CCNC(=O)CN(CCNC(=O)[C@H](CCCCN)N(CCNC(=O)CN(CCNC(=O)CN(CCNC(=O)CN(CCNC(=O)[C@H](CCCCN)NC(=O)[C@H](CCCCN)NC(=O)[C@H](CCCCN)NC(=O)[C@H](CCCCN)NC(=O)[C@H](CCCCN)NC(=O)[C@H](CCCCN)NC(=O)[C@H](CCCCN)NC(=O)[C@@H](N)CCCCN)C(=O)Cn2cnc3c(N)ncnc32)C(=O)Cn2ccc(N)nc2=O)C(=O)Cn2ccc(N)nc2=O)C(=O)Cn2cc(C)c(=O)[nH]c2=O)C(=O)Cn2cnc3c(N)ncnc32)C(=O)Cn2ccc(N)nc2=O)C(=O)Cn2cc(C)c(=O)[nH]c2=O)C(=O)Cn2cnc3c(=O)[nH]c(N)nc32)C(=O)Cn2cc(C)c(=O)[nH]c2=O)C(=O)Cn2ccc(N)nc2=O)C(=O)Cn2ccc(N)nc2=O)CC(=O)NCCN(CC(=O)NCCN(CC(=O)NCCN(CC(=O)NCCN(CC(=O)NCCN(CC(=O)NCCN(CC(=O)NCCN(CC(=O)NCCN(CC(=O)N[C@@H](CCCCN)C(N)=O)C(=O)Cn2cnc3c(N)ncnc32)C(=O)Cn2ccc(N)nc2=O)C(=O)Cn2ccc(N)nc2=O)C(=O)Cn2cnc3c(N)ncnc32)C(=O)Cn2ccc(N)nc2=O)C(=O)Cn2cnc3c(=O)[nH]c(N)nc32)C(=O)Cn2cnc3c(=O)[nH]c(N)nc32)C(=O)Cn2ccc(N)nc2=O)c(=O)[nH]c1=O
- Activity (Mus musculus [1]): Non-toxic
- Activity (Mus musculus [2]): 50%
- Activity (Mus musculus [3]): Non-toxic
- Activity (Mus musculus [4]): inactive
- Activity (Mus musculus [5]): 200%
- Activity (Mus musculus [6]): Non-toxic
- Activity (Mus musculus [7]): Non-toxic
- Activity (Mus musculus [8]): Active
- Activity (Mus musculus [9]): Active
- Activity (Mus musculus [10]): Active
- Activity (Mus musculus [11]): inactive
- Activity (Mus musculus [12]): Toxic
- Activity (Mus musculus [13]): Active
